According to article PMC8962836 (Journal of Alzheimer's disease : JAD, 2016):
Where “and” joins values, the source holds several entries; their conditions need not be identical. Equal values may be shown once. Entries after “also recorded” stand apart in the source; their conditions may differ.

Key:
3xTgAD mouse model = settings: cited from earlier work
Aβ levels = settings: cited from earlier work
[1] = test system: Aβ42-induced LTP impairment in hippocampal slices; assay type: cell-based, mouse; settings: compound 650 nM co-administered with Aβ42 (200 nM, 20 min)
Procedure, shortened: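 Mouse transverse hippocampal slices (400 μm) were kept in an interface chamber at 29°C. Aβ42 oligomers were formed overnight at 4°C in ACSF, then diluted in vehicle. Test compound (Tween-80/DMSO stock diluted in vehicle) was perfused with Aβ42 for 20 min before tetanization, and responses were recorded for 120 min. Data are % of control or (co-treatment/Aβ42 alone)×100; mean ± SEM, repeated-measures two-way ANOVA.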

[2] = Pharmacokinetic assessment in plasma; assay type: in vivo, ICR mice
Procedure, shortened: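 Male ICR mice (54 total; 3 groups of 18) were dosed i.p. with test compound in Tween-80 + DMSO diluted with vehicle. Plasma was separated by centrifugation (11,000 rpm, 5 min), stored at –80°C, and 25 μl was processed for LC/MS/MS. Calibration standards were spiked into heparinized blank mouse plasma at 3.00–10,000 ng/ml.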

[3] = test system: calpain (calpain-generated spectrin fragment around 145 kDa); assay: Spectrin western blotting of hippocampal homogenates after in vivo treatment; design: species or system mouse
Procedure, shortened: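 Hippocampi were taken from mice given test compound or vehicle. Tissue was homogenized in 62.5 mM Tris-HCl pH 6.8, 3% LDS, 1 mM DTT, held 10 min at 4°C, sonicated and centrifuged (20,000 rpm, 5 min). Extracts (15 μg/lane; vehicle also 20 μg) ran on 3–8% Tris-Acetate gels. Blots were probed with spectrin and β-III-tubulin antibodies (1:1,000) for the ~145 kDa calpain fragment.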

WT mice = settings: mouse, in vivo, ip
mice = settings: mouse, in vivo
AβPP/PS1 mice [4] = assay: Contextual fear conditioning; assay type: in vivo, mouse
Procedure, shortened: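 AβPP/PS1 and WT littermates got daily vehicle or test compound (Tween-80/DMSO, then vehicle-diluted). Training: one mouse per room, 2 min in the conditioning chamber, 0.50 mA foot shock for 2 s in the last 2 s, then 30 s more before returning to the home cage. Contextual freezing was scored. Investigators were blind to treatment and genotype; n = 8–18 per group; mean ± SEM, one-way ANOVA.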

AβPP/PS1 mice [5] = assay: 2-day radial-arm water maze; assay type: in vivo, mouse
Procedure, shortened: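 2-day RAWM in AβPP/PS1 and WT littermates given vehicle or test compound daily. Compounds were dissolved in Tween-80 + DMSO, then diluted with vehicle. Mice were trained […] to find a goal-arm platform, alternating visible and hidden platform. Investigators were blind to treatment and genotype. Data are mean ± SEM, analysed by two-way repeated-measures ANOVA.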

calpain 1 = settings: read-out: IC50 calpain 1; cited from earlier work
[6] = daily treatment from age 2 months until 7 months

CCN(CC)Cc1ccc(/C=C/c2ccccc2C(=O)NC(Cc2ccccc2)C(=O)C(N)=O)cc1 (centres unmarked) [A-705253]
Activity in 3xTgAD mouse model (3xTgAD mouse model): rescuing memory defects, and reducing levels of BACE enzyme, Aβ deposits, and overall neuroinflammation

CC(C)C[C@H](NS(=O)(=O)c1ccccc1)C(=O)N[C@@H](C(C)C)[C@@H](O)c1c(-c2ccccc2)c1=O [BDA-410]
Effect on Aβ levels (Aβ levels): do not have any effect on Aβ levels

CC(C)C[C@H](NC(=O)[C@H]1O[C@@H]1C(=O)O)C(=O)NCCCCN=C(N)N [E64]
Effect on Aβ levels (Aβ levels): do not have any effect on Aβ levels

O=C(NCc1cn(-c2ccc(F)cc2)nn1)[C@H](Cc1cscn1)NC(=O)[C@H]1O[C@@H]1C(=O)O [NYC488]
Rescue of Aβ42-induced LTP impairment (phenotypic screening) [1]: robust results; also recorded: surpassed E64 benchmark in the LTP rescue assay
Absolute bioavailability ([2]; i.p., equimolar dose (7.57/7.86/7.83 mg/kg)): 41.3%
Half-life ([2]; plasma, i.p., equimolar dose (7.57/7.86/7.83 mg/kg)): 0.6 h and ~ 0.6 h
Absorption ([2]; upon i.p. injection): rapidly absorbed
Prevention of calpain-generated spectrin fragments in hippocampus ([3]; i.p. treatment for 12 days, same doses as PK): dramatically reduced the amount of fragments
Ability to cross the blood-brain barrier and inhibit calpain in the brain ([3]; inferred from spectrin fragment decrease after systemic administration): cross the blood-brain barrier (BBB) and inhibit calpain in the brain
Maximum tolerated dose (MTD) (WT mice): 200 mg/kg
Clinical signs of toxicity after acute single dose at MTD (mice): No clinical signs of toxicity
Contextual fear memory defect in AβPP/PS1 mice (AβPP/PS1 mice [4]; daily treatment from age 2 months until 3 months, 7.57/7.86/7.83 mg/kg): ameliorated the defect in contextual fear memory
Contextual fear memory defect in AβPP/PS1 mice (AβPP/PS1 mice [4]; [6]): ameliorated the defect in contextual fear memory
RAWM performance of WT littermates (AβPP/PS1 mice [5]; WT littermates, treatment 2 to 3 months of age): did not affect the WT littermate performance
Spatial memory defect (2-day RAWM) in AβPP/PS1 mice (AβPP/PS1 mice [5]; daily treatment from age 2 months until 3 months): ameliorated the defect in spatial memory; also recorded: ameliorated the deficit in RAWM performance
Spatial memory defect (2-day RAWM) in AβPP/PS1 mice (AβPP/PS1 mice [5]; [6]): ameliorated the defect in spatial memory
IC50 (calpain 1): < 100 nM
